How the values were obtained:
Parameters in all cases: scale not given: the % may be the effect or the level left
[1] = Antiplatelet activity against rabbit platelets assessed as inhibition of PAF-induced platelet aggregation at 100 ug/ml preincubated for 3 mins by turbidimetric method; format: functional, Oryctolagus cuniculus
Summary of the method: (§1)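 Washed rabbit platelets were preincubated with test sample or 0.5% DMSO vehicle for 3 min at 37 °C. Inducers were thrombin 0.1 U/mL, arachidonic acid 100 μM, collagen 10 μg/mL or PAF 2 nM. Turbidimetric read-out took platelet suspension absorbance as 0% and platelet-free Tyrode's as 100% aggregation, measured at 6 min. Results are mean ± SEM with n per entry.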

[2] = Antiplatelet activity against rabbit platelets assessed as inhibition of PAF-induced platelet aggregation at 50 ug/ml preincubated for 3 mins by turbidimetric method; format: functional, Oryctolagus cuniculus; summary of the method: as §1
[3] = Antiplatelet activity against rabbit platelets assessed as inhibition of PAF-induced platelet aggregation at 20 ug/ml preincubated for 3 mins by turbidimetric method; format: functional, Oryctolagus cuniculus; summary of the method: as §1
[4] = Antiplatelet activity against rabbit platelets assessed as inhibition of PAF-induced platelet aggregation at 10 ug/ml preincubated for 3 mins by turbidimetric method; format: functional, Oryctolagus cuniculus; summary of the method: as §1
Aorta [5] = test: Vasorelaxation activity in rat aorta assessed as inhibition of K+-induced contraction at 50 ug/ml preincubated for 15 mins relative to control; format: functional
Summary of the method: (§2)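 Rat aorta was preincubated with test sample or 0.1% DMSO vehicle at 37 °C for 15 min. Contraction was then evoked with high K+ (80 mM) or norepinephrine (3 μM). Response is expressed as percent of control contraction, mean ± SEM, n = 3.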

Aorta [6] = test: Vasorelaxation activity in rat aorta assessed as inhibition of K+-induced contraction at 15 ug/ml preincubated for 15 mins relative to control; format: functional; summary of the method: as §2
Aorta [7] = test: Vasorelaxation activity in rat aorta assessed as inhibition of norepinephrine-induced phasic contraction at 50 ug/ml preincubated for 15 mins relative to control; format: functional; summary of the method: as §2
Aorta [8] = test: Vasorelaxation activity in rat aorta assessed as inhibition of norepinephrine-induced tonic contraction at 50 ug/ml preincubated for 15 mins relative to control; format: functional; summary of the method: as §2
[9] = Antiplatelet activity against rabbit platelets assessed as inhibition of thrombin-induced platelet aggregation at 100 ug/ml preincubated for 3 mins by turbidimetric method; format: functional, Oryctolagus cuniculus; summary of the method: as §1
[10] = Antiplatelet activity against rabbit platelets assessed as inhibition of thrombin-induced platelet aggregation at 50 ug/ml preincubated for 3 mins by turbidimetric method; format: functional, Oryctolagus cuniculus; summary of the method: as §1
[11] = Antiplatelet activity against rabbit platelets assessed as inhibition of thrombin-induced platelet aggregation at 20 ug/ml preincubated for 3 mins by turbidimetric method; format: functional, Oryctolagus cuniculus; summary of the method: as §1
[12] = Antiplatelet activity against rabbit platelets assessed as inhibition of thrombin-induced platelet aggregation at 10 ug/ml preincubated for 3 mins by turbidimetric method; format: functional, Oryctolagus cuniculus; summary of the method: as §1
[13] = Antiplatelet activity against rabbit platelets assessed as inhibition of arachidonic acid-induced platelet aggregation at 100 ug/ml preincubated for 3 mins by turbidimetric method; format: functional, Oryctolagus cuniculus; summary of the method: as §1
[14] = Antiplatelet activity against rabbit platelets assessed as inhibition of arachidonic acid-induced platelet aggregation at 20 ug/ml preincubated for 3 mins by turbidimetric method; format: functional, Oryctolagus cuniculus; summary of the method: as §1
[15] = Antiplatelet activity against rabbit platelets assessed as inhibition of arachidonic acid-induced platelet aggregation at 10 ug/ml preincubated for 3 mins by turbidimetric method; format: functional, Oryctolagus cuniculus; summary of the method: as §1
[16] = Antiplatelet activity against rabbit platelets assessed as inhibition of collagen-induced platelet aggregation at 100 ug/ml preincubated for 3 mins by turbidimetric method; format: functional, Oryctolagus cuniculus; summary of the method: as §1
[17] = Antiplatelet activity against rabbit platelets assessed as inhibition of collagen-induced platelet aggregation at 20 ug/ml preincubated for 3 mins by turbidimetric method; format: functional, Oryctolagus cuniculus; summary of the method: as §1
[18] = Antiplatelet activity against rabbit platelets assessed as inhibition of collagen-induced platelet aggregation at 10 ug/ml preincubated for 3 mins by turbidimetric method; format: functional, Oryctolagus cuniculus; summary of the method: as §1
Aorta [19] = test: Vasorelaxation activity in rat aorta assessed as inhibition of K+-induced contraction at 5 ug/ml preincubated for 15 mins relative to control; format: functional; summary of the method: as §2
Aorta [20] = test: Vasorelaxation activity in rat aorta assessed as inhibition of norepinephrine-induced phasic contraction at 15 ug/ml preincubated for 15 mins relative to control; format: functional; summary of the method: as §2
Aorta [21] = test: Vasorelaxation activity in rat aorta assessed as inhibition of norepinephrine-induced tonic contraction at 15 ug/ml preincubated for 15 mins relative to control; format: functional; summary of the method: as §2
Aorta [22] = test: Vasorelaxation activity in rat aorta assessed as inhibition of K+-induced contraction at 1 ug/ml preincubated for 15 mins relative to control; format: functional
Summary of the method: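 Rat aorta preincubated with sample or DMSO (0.1%, control) at 37 °C for 15 min. Contraction then induced by high potassium (K+, 80 mM). Response expressed as percentage of control contraction, given as means ± S.E.M. (n = 3).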

[23] = Antiplatelet activity against rabbit platelets assessed as inhibition of PAF-induced platelet aggregation at 25 ug/ml preincubated for 3 mins by turbidimetric method; format: functional, Oryctolagus cuniculus; summary of the method: as §1
Aorta [24] = test: Vasorelaxation activity in rat aorta assessed as inhibition of K+-induced contraction at 12.5 ug/ml preincubated for 15 mins relative to control; format: functional; summary of the method: as §2
Aorta [25] = test: Vasorelaxation activity in rat aorta assessed as inhibition of K+-induced contraction at 3.8 ug/ml preincubated for 15 mins relative to control; format: functional; summary of the method: as §2
Aorta [26] = test: Vasorelaxation activity in rat aorta assessed as inhibition of norepinephrine-induced phasic contraction at 12.5 ug/ml preincubated for 15 mins relative to control; format: functional; summary of the method: as §2
Aorta [27] = test: Vasorelaxation activity in rat aorta assessed as inhibition of norepinephrine-induced tonic contraction at 12.5 ug/ml preincubated for 15 mins relative to control; format: functional; summary of the method: as §2
[28] = Antiplatelet activity against rabbit platelets assessed as inhibition of thrombin-induced platelet aggregation at 25 ug/ml preincubated for 3 mins by turbidimetric method; format: functional, Oryctolagus cuniculus; summary of the method: as §1
[29] = Antiplatelet activity against rabbit platelets assessed as inhibition of arachidonic acid-induced platelet aggregation at 25 ug/ml preincubated for 3 mins by turbidimetric method; format: functional, Oryctolagus cuniculus; summary of the method: as §1
[30] = Antiplatelet activity against rabbit platelets assessed as inhibition of collagen-induced platelet aggregation at 25 ug/ml preincubated for 3 mins by turbidimetric method; format: functional, Oryctolagus cuniculus; summary of the method: as §1
Aorta [31] = test: Vasorelaxation activity in rat aorta assessed as inhibition of K+-induced contraction at 100 ug/ml preincubated for 15 mins relative to control; format: functional; summary of the method: as §2
Aorta [32] = test: Vasorelaxation activity in rat aorta assessed as inhibition of K+-induced contraction at 30 ug/ml preincubated for 15 mins relative to control; format: functional; summary of the method: as §2
Aorta [33] = test: Vasorelaxation activity in rat aorta assessed as inhibition of norepinephrine-induced phasic contraction at 100 ug/ml preincubated for 15 mins relative to control; format: functional; summary of the method: as §2
Aorta [34] = test: Vasorelaxation activity in rat aorta assessed as inhibition of norepinephrine-induced phasic contraction at 30 ug/ml preincubated for 15 mins relative to control; format: functional; summary of the method: as §2
Aorta [35] = test: Vasorelaxation activity in rat aorta assessed as inhibition of norepinephrine-induced tonic contraction at 100 ug/ml preincubated for 15 mins relative to control; format: functional; summary of the method: as §2
Aorta [36] = test: Vasorelaxation activity in rat aorta assessed as inhibition of norepinephrine-induced tonic contraction at 30 ug/ml preincubated for 15 mins relative to control; format: functional; summary of the method: as §2
[37] = Antiplatelet activity against rabbit platelets assessed as inhibition of arachidonic acid-induced platelet aggregation at 50 ug/ml preincubated for 3 mins by turbidimetric method; format: functional, Oryctolagus cuniculus; summary of the method: as §1
[38] = Antiplatelet activity against rabbit platelets assessed as inhibition of collagen-induced platelet aggregation at 50 ug/ml preincubated for 3 mins by turbidimetric method; format: functional, Oryctolagus cuniculus; summary of the method: as §1

Compound | Activity [1] [%] | Activity (Aorta [5]) [%] | Activity (Aorta [7]) [%] | Activity (Aorta [8]) [%] | Activity [9] [%] | Activity [13] [%] | Activity [14] [%] | Activity [15] [%] | Activity [16] [%] | further results
CCC(=O)CC/C=C\CC/C=C/C=C/C(=O)NCC(C)C [LANYUAMIDE II] | 0 | 36.1 | 83.8 | 78.5 | 0 | 0 | 0 | 44.2 | 0 | Activity [2]: 0%; Activity [3]: 70.5%; Activity [4]: 77.8%; Activity (Aorta [6]): 72.5%; Activity [10]: 35.9%; Activity [11]: 75.2%; Activity [12]: 77.6%; Activity [17]: 0%; Activity [18]: 10.5%
CC(=O)[C@H]1CC[C@H]2[C@@H]3CC=C4C[C@@H](O)CC[C@]4(C)[C@H]3CC[C@]12C [PREGNENOLONE] | 77 | 93.6 | 114.1 | 102.6 | 91.8 | 86.5 | – | – | 84.7 | –
COc1ccc2c(c1OC)CN1CCc3cc4c(cc3[C@@H]1C2)OCO4 [CANADINE] | 54.7 | 13.6 | 11.2 | 25.6 | 91.2 | 45.8 | – | – | 76.4 | Activity (Aorta [6]): 49.8%; Activity (Aorta [19]): 82.8%; Activity (Aorta [20]): 79.1%; Activity (Aorta [21]): 70%
COC(=O)C1=C(C)NC(C)=C(C(=O)OC)C1c1ccccc1[N+](=O)[O-] [NIFEDIPINE] | – | – | – | – | – | – | – | – | – | Activity (Aorta [22]): 0%
COc1cccc2c1c1ccnc3ccc(=O)n2c31 | – | – | – | – | – | – | – | – | – | Activity [23]: 84.8%; Activity (Aorta [24]): 57.9%; Activity (Aorta [25]): 74.5%; Activity (Aorta [26]): 88.4%; Activity (Aorta [27]): 78.9%; Activity [28]: 90.3%; Activity [29]: 80.4%; Activity [30]: 76.3%
COc1ccc(-c2oc3c(OC)c(O)cc(O)c3c(=O)c2O)cc1 [PRUDOMESTIN] | 73.3 | – | – | – | 87.5 | 0 | 0 | 64.5 | 58.1 | Activity (Aorta [31]): 36.7%; Activity (Aorta [32]): 83.4%; Activity (Aorta [33]): 20%; Activity (Aorta [34]): 100.6%; Activity (Aorta [35]): 46.7%; Activity (Aorta [36]): 97.8%
CC(=O)Oc1ccccc1C(=O)O [ASPIRIN] | – | – | – | – | – | – | 42.7 | 90.2 | – | Activity [2]: 90.1%; Activity [10]: 92.1%; Activity [37]: 0%; Activity [38]: 87.1%
O=c1ccc2nccc3c4ccccc4n1c23 [CANTHIN-6-ONE] | 36.4 | – | – | – | 85.3 | 4.2 | – | – | 7.9 | Activity [37]: 57.3%

— ChEMBL document CHEMBL1158680, “Chemical constituents and biological activities of the fruit of Zanthoxylum integrifoliolum” (1999)
